Assay results: ChEMBL document CHEMBL3758168, “Hybrid triazoles: Design and synthesis as potential dual inhibitor of growth and efflux inhibition in tuberculosis” (Eur J Med Chem, 2016)
Converted amounts (≈) assume the structure as drawn.

Tests used:
[1] = Cytotoxicity against human MDM assessed as cell viability after 3 days by Alamar blue dye-based fluorocytometric analysis relative to control; conditions: 72 h
[2] = Ratio of compound IC50 to thioridazine IC50 for human MDM; assay type: ADME; conditions: read-out: Ratio IC50
[3] = system: Mycobacterium tuberculosis; assay: Antibacterial activity against Mycobacterium tuberculosis H37Rv ATCC 27294T assessed as isoniazid MIC at 64 ug/ml after 7 days by microdilution checkerboard assay; assay type: functional; conditions: 168 h
How it was run: (§1)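 Two-dimensional checkerboard in H37Rv at 10^5 CFU/ml in MB7H9/OADC. Partner drug (amikacin, EtBr, isoniazid, ofloxacin or rifampin) two-fold serially diluted across columns 3-11. Test compound two-fold serially diluted down rows 2-6. Plates incubated 7 days at 37 °C, then MTT added overnight. […] Run in triplicate.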

[4] = system: Mycobacterium tuberculosis; assay: Antibacterial activity against Mycobacterium tuberculosis H37Rv ATCC 27294T assessed as isoniazid MIC at 32 ug/ml after 7 days by microdilution checkerboard assay; assay type: functional; conditions: 168 h; how it was run: as §1
[5] = system: Mycobacterium tuberculosis; assay: Antibacterial activity against Mycobacterium tuberculosis H37Rv ATCC 27294T assessed as ethidium bromide MIC at 32 ug/ml after 7 days by microdilution checkerboard assay; assay type: functional; conditions: 168 h; how it was run: as §1
[6] = system: Mycobacterium tuberculosis; assay: Antibacterial activity against Mycobacterium tuberculosis H37Rv ATCC 27294T assessed as ethidium bromide MIC at 4 ug/ml after 7 days by microdilution checkerboard assay; assay type: functional; conditions: 168 h; how it was run: as §1
[7] = system: Mycobacterium tuberculosis; assay: Antibacterial activity against Mycobacterium tuberculosis H37Rv ATCC 27294T assessed as ethidium bromide MIC at 8 ug/ml after 7 days by microdilution checkerboard assay; assay type: functional; conditions: 168 h; how it was run: as §1
[8] = system: Mycobacterium tuberculosis; assay: Antibacterial activity against Mycobacterium tuberculosis H37Rv ATCC 27294T assessed as ethidium bromide MIC at 16 ug/ml after 7 days by microdilution checkerboard assay; assay type: functional; conditions: 168 h; how it was run: as §1
[9] = system: Mycobacterium tuberculosis; assay: Antibacterial activity against Mycobacterium tuberculosis H37Rv ATCC 27294T assessed as ofloxacin MIC at 32 ug/ml after 7 days by microdilution checkerboard assay; assay type: functional; conditions: 168 h; how it was run: as §1
[10] = system: Mycobacterium tuberculosis; assay: Antibacterial activity against Mycobacterium tuberculosis H37Rv ATCC 27294T assessed as ofloxacin MIC at 64 ug/ml after 7 days by microdilution checkerboard assay; assay type: functional; conditions: 168 h; how it was run: as §1
[11] = system: Mycobacterium tuberculosis; assay: Antibacterial activity against Mycobacterium tuberculosis H37Rv ATCC 27294T assessed as ofloxacin MIC at 2 ug/ml after 7 days by microdilution checkerboard assay; assay type: functional; conditions: 168 h; how it was run: as §1
[12] = system: Mycobacterium tuberculosis; assay: Antibacterial activity against Mycobacterium tuberculosis H37Rv ATCC 27294T assessed as ofloxacin MIC at 4 ug/ml after 7 days by microdilution checkerboard assay; assay type: functional; conditions: 168 h; how it was run: as §1
[13] = system: Mycobacterium tuberculosis; assay: Antibacterial activity against Mycobacterium tuberculosis H37Rv ATCC 27294T assessed as ofloxacin MIC at 8 ug/ml after 7 days by microdilution checkerboard assay; assay type: functional; conditions: 168 h; how it was run: as §1
[14] = system: Mycobacterium tuberculosis; assay: Antibacterial activity against Mycobacterium tuberculosis H37Rv ATCC 27294T assessed as ofloxacin MIC at 16 ug/ml after 7 days by microdilution checkerboard assay; assay type: functional; conditions: 168 h; how it was run: as §1
[15] = system: Mycobacterium tuberculosis; assay: Antibacterial activity against Mycobacterium tuberculosis H37Rv ATCC 27294T assessed as amikacin MIC at 128 ug/ml after 7 days by microdilution checkerboard assay; assay type: functional; conditions: 168 h; how it was run: as §1
[16] = system: Mycobacterium tuberculosis; assay: Antibacterial activity against Mycobacterium tuberculosis H37Rv ATCC 27294T assessed as amikacin MIC at 32 ug/ml after 7 days by microdilution checkerboard assay; assay type: functional; conditions: 168 h; how it was run: as §1
[17] = system: Mycobacterium tuberculosis; assay: Antibacterial activity against Mycobacterium tuberculosis H37Rv ATCC 27294T assessed as amikacin MIC at 64 ug/ml after 7 days by microdilution checkerboard assay; assay type: functional; conditions: 168 h; how it was run: as §1
[18] = system: Mycobacterium tuberculosis; assay: Antibacterial activity against Mycobacterium tuberculosis H37Rv ATCC 27294T assessed as amikacin MIC at 4 ug/ml after 7 days by microdilution checkerboard assay; assay type: functional; conditions: 168 h; how it was run: as §1
[19] = system: Mycobacterium tuberculosis; assay: Modulation factor, ratio of ofloxacin MIC to compound MIC for Mycobacterium tuberculosis H37Rv ATCC 27294T at 128 ug/ml in presence of ofloxacin; assay type: functional
[20] = system: Mycobacterium tuberculosis; assay: Modulation factor, ratio of ethidium bromide MIC to compound MIC for Mycobacterium tuberculosis H37Rv ATCC 27294T at 128 ug/ml in presence of ethidium bromide; assay type: functional
[21] = system: Mycobacterium tuberculosis; assay: Antibacterial activity against Mycobacterium tuberculosis H37Rv ATCC 27294T assessed as isoniazid MIC at 16 ug/ml after 7 days by microdilution checkerboard assay; assay type: functional; conditions: 168 h; how it was run: as §1
[22] = system: Mycobacterium tuberculosis; assay: Antibacterial activity against Mycobacterium tuberculosis H37Rv ATCC 27294T assessed as isoniazid MIC at 8 ug/ml after 7 days by microdilution checkerboard assay; assay type: functional; conditions: 168 h; how it was run: as §1
[23] = system: Mycobacterium tuberculosis; assay: Antibacterial activity against Mycobacterium tuberculosis H37Rv ATCC 27294T assessed as isoniazid MIC at 4 ug/ml after 7 days by microdilution checkerboard; assay type: functional; conditions: 168 h; how it was run: as §1
[24] = system: Mycobacterium tuberculosis; assay: Antibacterial activity against Mycobacterium tuberculosis H37Rv ATCC 27294T assessed as amikacin MIC at 16 ug/ml after 7 days by microdilution checkerboard assay; assay type: functional; conditions: 168 h; how it was run: as §1
[25] = system: Mycobacterium tuberculosis; assay: Antibacterial activity against Mycobacterium tuberculosis H37Rv ATCC 27294T assessed as rifampin MIC at 128 ug/ml after 7 days by microdilution checkerboard assay; assay type: functional; conditions: 168 h
How it was run: (§2)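 M. tuberculosis H37Rv grown in MB7H9 + 10% OADC at 37 °C to OD600 0.8; plates inoculated at 10^5 CFU/ml. Rifampicin two-fold serially diluted across columns, test compound two-fold diluted down rows (two-dimensional checkerboard). Sealed, 37 °C for seven days, then MTT added and incubated overnight. MIC read as no colour change. Triplicate.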

[26] = system: Mycobacterium tuberculosis; assay: Antibacterial activity against Mycobacterium tuberculosis H37Rv ATCC 27294T assessed as rifampin MIC at 32 ug/ml after 7 days by microdilution checkerboard assay; assay type: functional; conditions: 168 h; how it was run: as §2
[27] = system: Mycobacterium tuberculosis; assay: Antibacterial activity against Mycobacterium tuberculosis H37Rv ATCC 27294T assessed as rifampin MIC at 64 ug/ml after 7 days by microdilution checkerboard assay; assay type: functional; conditions: 168 h; how it was run: as §2
[28] = system: Mycobacterium tuberculosis; assay: Antibacterial activity against Mycobacterium tuberculosis H37Rv ATCC 27294T assessed as rifampin MIC at 4 ug/ml after 7 days by microdilution checkerboard assay; assay type: functional; conditions: 168 h; how it was run: as §2
[29] = system: Mycobacterium tuberculosis; assay: Antibacterial activity against Mycobacterium tuberculosis H37Rv ATCC 27294T assessed as rifampin MIC at 8 ug/ml after 7 days by microdilution checkerboard assay; assay type: functional; conditions: 168 h; how it was run: as §2
[30] = system: Mycobacterium tuberculosis; assay: Antibacterial activity against Mycobacterium tuberculosis H37Rv ATCC 27294T assessed as rifampin MIC at 16 ug/ml after 7 days by microdilution checkerboard assay; assay type: functional; conditions: 168 h; how it was run: as §2
[31] = system: Mycobacterium tuberculosis; assay: Modulation factor, ratio of isoniazid MIC to compound MIC for Mycobacterium tuberculosis H37Rv ATCC 27294T at 128 ug/ml in presence of isoniazid; assay type: functional
[32] = system: Mycobacterium tuberculosis; assay: Modulation factor, ratio of refampin MIC to compound MIC for Mycobacterium tuberculosis H37Rv ATCC 27294T at 64 ug/ml in presence of refampin; assay type: functional
[33] = system: Mycobacterium tuberculosis; assay: Modulation factor, ratio of refampin MIC to compound MIC for Mycobacterium tuberculosis H37Rv ATCC 27294T at 128 ug/ml in presence of refampin; assay type: functional
[34] = system: Mycobacterium tuberculosis; assay: Modulation factor, ratio of amikacin MIC to compound MIC for Mycobacterium tuberculosis H37Rv ATCC 27294T at 128 ug/ml in presence of amikacin; assay type: functional

SMILES: CCCSc1nnc(COc2ccccc2C2=NOC(c3ccc(Cl)cc3Cl)C2)n1NC(=O)CCl (centres undefined)
- IC50 [1]: 28.7 mg/L (≈ 51.7 µM)
- selectivity ratio [2]: 3
- MIC [3]: 0.1 mg/L
- MIC [4]: 0.1 mg/L
- MIC [5]: 12.5 mg/L
- MIC [6]: 12.5 mg/L
- MIC [7]: 12.5 mg/L
- MIC [8]: 12.5 mg/L
- MIC [9]: 1 mg/L
- MIC [10]: 1 mg/L
- MIC [11]: 2 mg/L
- MIC [12]: 2 mg/L
- MIC [13]: 1 mg/L
- MIC [14]: 1 mg/L
- MIC [15]: 0.125 mg/L
- MIC [16]: 1 mg/L
- MIC [17]: 1 mg/L
- MIC [18]: 1 mg/L
- Ratio [19]: 32
- Ratio [20]: 32
- MIC [21]: 0.1 mg/L
- MIC [22]: 0.1 mg/L
- MIC [23]: 0.1 mg/L
- MIC [24]: 1 mg/L
- MIC [25]: 0.0156 mg/L
- MIC [26]: 0.5 mg/L
- MIC [27]: 0.25 mg/L
- MIC [28]: 0.5 mg/L
- MIC [29]: 0.5 mg/L
- MIC [30]: 0.5 mg/L
- Ratio [31]: 64
- Ratio [32]: 4
- Ratio [33]: 64
- Ratio [34]: 16
